# Data taken from ChEMBL document CHEMBL1124779, “Synthesis and antitumor activity of 1-[[(dialkylamino)alkyl]amino]-4-methyl-5H-pyrido[4,3-b]benzo[e]- and -benzo[g])indoles. A new class of antineoplastic agents” (1990).
# Experiments:
# L1210 [1] = assay: Cytotoxicity in the multiple tumor disk diffusion soft agar assay at the dose of 15 ug/disk against leukemia L1210; format: functional, Mus musculus
# Summary of the method: (§1)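 Soft agar disk diffusion: bottom layer 0.8% noble agar, top layer 0.47% noble agar, both in 1:1 CMRL-Fischer medium with 11% horse serum. Top layer seeded with 5×10^3 L1210 cells or 10^6 solid tumor cells (C38, PO3). Drug applied on a dried 6-mm filter-paper disk. Incubation 7-11 days. Inhibition zone measured by inverted microscope, in units (1 unit = 30 μm).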
# P388 [2] = assay: In vivo T/C (survival time treated/survival time control x 100) was determined against P388 leukemia cells at 10 mg/Kg; format: functional, Mus musculus
# Summary of the method: (§2)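 B6D2 F1 mice, at least five per group, were inoculated ip on day 0 with 10^6 viable P388 cells (25 mL/kg). Compounds were dissolved in distilled water and given ip (25 mL/kg) daily on days 1–4. Mortality was checked daily, with necropsy of dead animals. T/C×100 was median survival, treated versus control. Survivors beyond 50 days counted as cured and were excluded from the median.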
# P388 [3] = assay: In vitro cytotoxicity was determined against P388 leukemia cells; format: functional; conditions: Mus musculus, read-out: ID50 (the source's name)
# Summary of the method: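 P388 cells in exponential growth, RPMI 1640 with 2 mM glutamine, 10 μM 2-mercaptoethanol and 10% FCS, 5% CO2, 37 °C. Cells at 10^5 cells/mL. Drugs in distilled water added on day 0. Cells counted by Coulter counter after 96 h. ID50 (μg/mL, 50% inhibition of proliferation) estimated by regression of concentration/response data.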
# [4] = Tested for cytotoxicity in the multiple tumor disk diffusion soft agar assay at the dose of 15 ug/disk against solid tumor C38; U = 32 uM; format: functional, Mus musculus; summary of the method: as §1
# [5] = Tested for cytotoxicity in the multiple tumor disk diffusion soft agar assay at the dose of 15 ug/disk against solid tumor PO3; U = […]; format: functional, Mus musculus; summary of the method: as §1
# L1210 [6] = assay: Tested for cytotoxicity in the multiple tumor disk diffusion soft agar assay at the dose of 15 ug/disk against leukemia L1210; range is 500-580; format: functional, Mus musculus; summary of the method: as §1
# L1210 [7] = assay: Tested for cytotoxicity in the multiple tumor disk diffusion soft agar assay at the dose of 15 ug/disk against leukemia L1210; U = 32 uM; format: functional, Mus musculus; summary of the method: as §1
# L1210 [8] = assay: Tested for cytotoxicity in the multiple tumor disk diffusion soft agar assay at the dose of 15 ug/disk against leukemia L1210; range is 290-350; format: functional, Mus musculus; summary of the method: as §1
# P388 [9] = assay: In vivo T/C (survival time treated/survival time control x 100) was determined against P388 leukemia cells at 40 mg/Kg; format: functional, Mus musculus; summary of the method: as §2
# L1210 [10] = assay: Tested for cytotoxicity in the multiple tumor disk diffusion soft agar assay at the dose of 15 ug/disk against leukemia L1210; range is 450-500; format: functional, Mus musculus; summary of the method: as §1
# [11] = Cytotoxicity in the multiple tumor disk diffusion soft agar assay at the dose of 15 ug/disk against solid tumor C38.; format: functional, Mus musculus; summary of the method: as §1
# [12] = Cytotoxicity in the multiple tumor disk diffusion soft agar assay at the dose of 15 ug/disk against solid tumor PO3; format: functional, Mus musculus; summary of the method: as §1
# L1210 [13] = assay: Tested for cytotoxicity in the multiple tumor disk diffusion soft agar assay at the dose of 15 ug/disk against leukemia L1210; format: functional, Mus musculus; summary of the method: as §1
# [14] = Tested for cytotoxicity in the multiple tumor disk diffusion soft agar assay at the dose of 15 ug/disk against solid tumor PO3; range is 430-480; format: functional, Mus musculus
# L1210 [15] = assay: Tested for cytotoxicity in the multiple tumor disk diffusion soft agar assay at the dose of 15 ug/disk against leukemia L1210; range is 420-525; format: functional, Mus musculus; summary of the method: as §1
# [16] = Tested for the change in body weight between day1 and 7 for murine solid tumor model B16 early stage that is subcutaneously implanted by the intravenous treatment at the dose of 5 mg/kg in 1-4 schedule; format: functional, Mus musculus
# Summary of the method: (§3)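 sc implant of 1 mm³ tumor fragment. MA 16/C in C3H mice, B16 in C57BL/6 mice, C26 in CD2F1 mice; 10 per group. iv dosing on days 1-4 at 10 mL/kg. Mice weighed daily. Killed day 14 (C26) or day 15 (MA 16/C, B16) and tumors weighed. T/C×100 from median tumor weight, treated vs control. Body weight change taken from day 1 to 7.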
# [17] = Tested for medium tumor weight of treated /control animals x 100 (% T/C) for murine solid tumor model B16 early stage that is subcutaneously implanted by the intravenous treatment at the dose of 5 mg/kg in 1-4 schedule; format: functional, Mus musculus; summary of the method: as §3
# Mus musculus [18] = assay: Tested for medium tumor weight of treated /control animals x 100 (% T/C) for murine solid tumor model C26 early stage that is subcutaneously implanted by the intravenous treatment at the dose of 10 mg/kg in 1-4 schedule; format: functional; summary of the method: as §3
# Mus musculus [19] = assay: Tested for the change in body weight between day1 and 7 for murine solid tumor model C26 early stage that is subcutaneously implanted by the intravenous treatment at the dose of 10 mg/kg in 1-4 schedule; format: functional; summary of the method: as §3
# Mus musculus [20] = assay: Tested for the change in body weight between day1 and 7 for murine solid tumor model MA 16/C early stage that is subcutaneously implanted by the intravenous treatment at the dose of 5 mg/kg in 1-4 schedule; format: functional
# Summary of the method: (§4)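 Mice given sc 1 mm³ tumor fragment: C26 in CD2F1 mice, MA 16/C in C3H mice (tumors passaged in strain of origin), 10 per group. Drug given iv days 1–4 at 10 mL/kg. Animals weighed daily and watched for toxicity. Body-weight change taken from day 1 to day 7. Killed day 14 (C26) or 15 (MA 16/C).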
# Mus musculus [21] = assay: Tested for medium tumor weight of treated /control animals x 100 (% T/C) for murine solid tumor model MA 16/C early stage that is subcutaneously implanted by the intravenous treatment at the dose of 5 mg/kg in 1-4 schedule; format: functional; summary of the method: as §3
# Mus musculus [22] = assay: In vivo total number of survivors was determined against L1210 Leukemia cells out of 8 mouse at 50 day; format: functional, Leukemia cell
# Summary of the method: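 B6D2 F1 mice, at least five per group, were inoculated ip on day 0 with 10^5 viable L1210 cells (25 mL/kg). Compounds were dissolved in distilled water and given ip (25 mL/kg) on days 1–4. Deaths were checked daily, with necropsy to separate tumor from toxic death. T/C×100 was median survival of treated over controls. Mice surviving over 50 days counted as cured and were excluded from the median.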
# Mus musculus [23] = assay: Tested for medium tumor weight of treated /control animals x 100 (% T/C) for murine solid tumor model 3LL advanced stage that is subcutaneously implanted by the intravenous treatment at the dose of 2.5 mg/kg in 1-4 schedule; format: functional
# Mus musculus [24] = assay: Tested for medium tumor weight of treated /control animals x 100 (% T/C) for murine solid tumor model B16 early stage that is subcutaneously implanted by the intravenous treatment at the dose of 1.25 mg/kg in 1-4 schedule; format: functional; summary of the method: as §3
# Mus musculus [25] = assay: Tested for the change in body weight between day1 and 7 for murine solid tumor model B16 early stage that is subcutaneously implanted by the intravenous treatment at the dose of 1.25 mg/kg in 1-4 schedule; format: functional; summary of the method: as §3
# Mus musculus [26] = assay: Tested for medium tumor weight of treated /control animals x 100 (% T/C) for murine solid tumor model C26 early stage that is subcutaneously implanted by the intravenous treatment at the dose of 2.5 mg/kg in 1-4 schedule; format: functional; summary of the method: as §3
# Mus musculus [27] = assay: Tested for the change in body weight between day1 and 7 for murine solid tumor model C26 early stage that is subcutaneously implanted by the intravenous treatment at the dose of 2.5 mg/kg in 1-4 schedule; format: functional; summary of the method: as §4
# Mus musculus [28] = assay: Tested for medium tumor weight of treated /control animals x 100 (% T/C) for murine solid tumor model MA 16/C early stage that is subcutaneously implanted by the intravenous treatment at the dose of 2.5 mg/kg in 1-4 schedule; format: functional; summary of the method: as §3
# Mus musculus [29] = assay: Tested for the change in body weight between day1 and 7 for murine solid tumor model MA 16/C early stage that is subcutaneously implanted by the intravenous treatment at the dose of 2.5 mg/kg in 1-4 schedule; format: functional; summary of the method: as §4
# Mus musculus [30] = assay: Tested for the change in body weight between day1 and 7 for murine solid tumor model 3LL early stage that is intramuscularly implanted by the intravenous treatment at the dose of 2.5 mg/kg in 1-4 schedule
# Mus musculus [31] = assay: Tested for the change in body weight between day1 and 14 for murine solid tumor model 3LL advanced stage that is intramuscularly implanted by the intravenous treatment at the dose of 2.5 mg/kg in 7-10 schedule
# Mus musculus [32] = assay: Tested for mean number of metastases in treated/control animals x 100 (% T/C) for murine solid tumor model 3LL early stage that is intramuscularly implanted by the intravenous treatment at the dose of 2.5 mg/kg in 1-4 schedule
smiles,measurement,setting,value
Cc1cnc(NCCCN(C)C)c2c3ccc4ccccc4c3n(C)c12,Cytotoxicity,L1210 [1],450 U
same,T/C x100,P388 [2],119
same,IC50,P388 [3],0.375 µg/mL
same,Cytotoxicity,[4],480 U
same,Cytotoxicity,[5],325 U
same,Cytotoxicity,L1210 [6],500 U
COc1cccc2c1ccc1c3c(NCCCN(C)C)ncc(C)c3n(C)c21,Cytotoxicity,L1210 [7],375 U
same,Cytotoxicity,L1210 [8],290 U
same,T/C x100,P388 [9],130
same,IC50,P388 [3],0.75 µg/mL
same,Cytotoxicity,[4],675 U
same,Cytotoxicity,[5],275 U
CCN(CC)CCCNc1ncc(C)c2c1c1c3ccc(OC)cc3ccc1n2C,Cytotoxicity,L1210 [10],450 U
same,Cytotoxicity,L1210 [1],400 U
same,T/C x100,P388 [9],143
same,IC50,P388 [3],0.75 µg/mL
same,Cytotoxicity,[11],325 U
same,Cytotoxicity,[12],375 U
CCN(CC)CCCNc1ncc(C)c2c1c1ccc3c(O)cccc3c1n2C,Cytotoxicity,L1210 [7],500 U
same,Cytotoxicity,L1210 [13],450 U
same,T/C x100,P388 [2],160
same,IC50,P388 [3],0.05 µg/mL
same,Cytotoxicity,[4],730 U
same,Cytotoxicity,[14],430 U
CCN(CC)CCCNc1ncc(C)c2[nH]c3ccc4ccccc4c3c12,Cytotoxicity,L1210 [15],420 U
same,T/C x100,P388 [9],149
same,IC50,P388 [3],0.18 µg/mL
same,Cytotoxicity,[11],525 U
CCN(CC)CCCNc1nccc2c(C)c3[nH]c4ccncc4c3cc12 [PAZELLIPTINE],Change in weight,[16],-0.5 g
same,T/C,[17],10%
same,T/C,Mus musculus [18],10%
same,Change in weight,Mus musculus [19],-1.5 g
same,Change in weight,Mus musculus [20],-1.5 g
same,T/C,Mus musculus [21],45%
CCN(CC)CCCNc1nccc2c(C)c3[nH]c4ccc(OC)cc4c3c(C)c12 [RETELLIPTINE],Survivors,Mus musculus [22],3
same,T/C,Mus musculus [23],40%
same,T/C,Mus musculus [24],26%
same,Change in weight,Mus musculus [25],1 g
same,T/C,Mus musculus [26],0%
same,Change in weight,Mus musculus [27],-2.1 g
same,T/C,Mus musculus [28],4%
same,Change in weight,Mus musculus [29],-2.2 g
same,Change in weight,Mus musculus [30],-1.4 g
same,Change in weight,Mus musculus [31],0 g
same,T/C,Mus musculus [32],0%
